Measurements reported in ChEMBL document CHEMBL1151458, “Comparative analysis of the bactericidal activities of amphibian peptide analogues against multidrug-resistant nosocomial bacterial strains” (2008).
Calls of active or inactive are those of the source. The rule behind the calls is not given here.

What was measured:
Acinetobacter baumannii [1] = test: Bactericidal activity against Acinetobacter baumannii isolate 3 with AMP-AMC-CFZ-CIP-IPM-SXT-TET-TOB resistance phenotype assessed as concentration required for >= 3 log10 CFU/ml reduction in viable bacteria in 20% heat-inactivated human serum after 1.5 hrs by liquid microdilution assay; assay type: functional
In short: (§1)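 The buffer microdilution kill assay (1 × 10^7 CFU/ml mid-log cells, 10 μl in 100 μl, 37°C, 1.5 h, CFU on tryptone soy agar after 24 h) with serum added to 20% or 40% final. Serum was pooled from five healthy donors, clotted at room temperature, spun at 300 × g and heat-inactivated at 56°C for 30 min.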

Pseudomonas aeruginosa [2] = test: Antimicrobial activity against Pseudomonas aeruginosa isolate 1 with AMP-CFZ-CIP-CTX-CXM-GEN-LVX-SXT-TET resistance phenotype at bactericidal concentration after 30 mins by time kill assay; assay type: functional, organism-based
In short: (§2)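 Time-kill in 10 mM sodium phosphate buffer, pH 7.4: 1 × 10^7 CFU/ml mid-log clinical isolate (10 μl) exposed at 37°C to peptide at the 1.5-h bactericidal concentration or twofold that, in 100 μl. Samples taken from 2 min onward, plated on tryptone soy agar, CFU counted after 24 h at 37°C. Killing taken as ≥3 log10 CFU/ml drop.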

Enterococcus faecium [3] = test: Bactericidal activity against Enterococcus faecium isolate 3 with AMP-CIP-CTX-ERY-GEN-LVX-SXT-TEC-VAN resistance phenotype assessed as concentration required for >= 3 log10 CFU/ml reduction in viable bacteria in 20% heat-inactivated human serum after 1.5 hrs by liquid microdilution assay; assay type: functional; in short: as §1
[4] = system: Stenotrophomonas maltophilia; test: Antimicrobial activity against Stenotrophomonas maltophilia isolate 2 with AMK-CIP-CTX-IPM-MEM-SAM-TZP resistance phenotype assessed as assessed as time to kill at twofold bactericidal concentration; assay type: functional; in short: as §2
Acinetobacter baumannii [5] = test: Antimicrobial activity against Acinetobacter baumannii isolate 3 with AMP-AMC-CFZ-CIP-IPM-SXT-TET-TOB resistance phenotype assessed as time to kill at bactericidal concentration; assay type: functional; in short: as §2
Staphylococcus aureus [6] = test: Bactericidal activity against Staphylococcus aureus isolate 2 with AMC-AMP-CIP-ERY-GEN-LVX-OXA-RIF-TET resistance phenotype assessed as concentration required for >= 3 log10 CFU/ml reduction in viable bacteria in sodium phosphate buffer at pH 7.4 after 1.5 hrs by liquid microdilution assay; assay type: functional
In short: (§3)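 Clinical multidrug-resistant isolates grown to mid-log in tryptone soy broth and stored frozen. Exponential cells resuspended in 10 mM sodium phosphate buffer, pH 7.4, at 1 × 10^7 CFU/ml; 10 μl incubated with graded peptide concentrations in 100 μl at 37°C for 1.5 h. Plated on tryptone soy agar, CFU read after 24 h at 37°C. Peptide stocks in 20% ethanol.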

Enterococcus faecium [7] = test: Antimicrobial activity against Enterococcus faecium isolate 3 with AMP-CIP-CTX-ERY-GEN-LVX-SXT-TEC-VAN resistance phenotype assessed as time to kill at twofold the bactericidal concentration; assay type: functional, organism-based; in short: as §2
[8] = system: Stenotrophomonas maltophilia; test: Bactericidal activity against Stenotrophomonas maltophilia isolate 2 with AMK-CIP-CTX-IPM-MEM-SAM-TZP resistance phenotype assessed as concentration required for >= 3 log10 CFU/ml reduction in viable bacteria in 20% heat-inactivated human serum after 1.5 hrs by liquid microdilution assay; assay type: functional; in short: as §1
Staphylococcus aureus [9] = test: Bactericidal activity against Staphylococcus aureus isolate 1 with AMC-AMP-CIP-ERY-GEN-OXA-RIF resistance phenotype assessed as concentration required for >= 3 log10 CFU/ml reduction in viable bacteria in 20% heat-inactivated human serum after 1.5 hrs by liquid microdilution assay; assay type: functional; in short: as §1
Enterococcus faecium [10] = test: (§4) Bactericidal activity against Enterococcus faecium isolate 3 with AMP-CIP-CTX-ERY-GEN-LVX-SXT-TEC-VAN resistance phenotype assessed as concentration required for >= 3 log10 CFU/ml reduction in viable bacteria in sodium phosphate buffer at pH 7.4 after 1.5 hrs by liquid microdilution assay; assay type: functional; in short: as §3
Pseudomonas aeruginosa [11] = test: Bactericidal activity against Pseudomonas aeruginosa isolate 1 with AMP-CFZ-CIP-CTX-CXM-GEN-LVX-SXT-TET resistance phenotype assessed as concentration required for >= 3 log10 CFU/ml reduction in viable bacteria in 20% heat-inactivated human serum after 1.5 hrs by liquid microdilution assay; assay type: functional; in short: as §1
Staphylococcus aureus [12] = test: Antimicrobial activity against Staphylococcus aureus isolate 1 with AMC-AMP-CIP-ERY-GEN-OXA-RIF resistance phenotype at twofold the bactericidal concentration within 30 mins; assay type: functional, organism-based; in short: as §2
[13] = system: Stenotrophomonas maltophilia; test: Bactericidal activity against Stenotrophomonas maltophilia isolate 2 with AMK-CIP-CTX-IPM-MEM-SAM-TZP resistance phenotype assessed as concentration required for >= 3 log10 CFU/ml reduction in viable bacteria in sodium phosphate buffer at pH 7.4 after 1.5 hrs by liquid microdilution assay; assay type: functional; in short: as §3
Acinetobacter baumannii [14] = test: Bactericidal activity against Acinetobacter baumannii isolate 1 with AMP-AMC-CFZ-CIP-IPM-LVX-PIP-SXT-TET resistance phenotype assessed as concentration required for >= 3 log10 CFU/ml reduction in viable bacteria in sodium phosphate buffer at pH 7.4 after 1.5 hrs by liquid microdilution assay; assay type: functional; in short: as §3
Staphylococcus aureus [15] = test: Bactericidal activity against Staphylococcus aureus isolate 1 with AMC-AMP-CIP-ERY-GEN-OXA-RIF resistance phenotype assessed as concentration required for >= 3 log10 CFU/ml reduction in viable bacteria in sodium phosphate buffer at pH 7.4 after 1.5 hrs by liquid microdilution assay; assay type: functional; in short: as §3
Acinetobacter baumannii [16] = test: Bactericidal activity against Acinetobacter baumannii isolate 2 with AMP-CFZ-CIP-LVX-PIP-SXT resistance phenotype assessed as concentration required for >= 3 log10 CFU/ml reduction in viable bacteria in sodium phosphate buffer at pH 7.4 after 1.5 hrs by liquid microdilution assay; assay type: functional; in short: as §3
Pseudomonas aeruginosa [17] = test: Antimicrobial activity against Pseudomonas aeruginosa isolate 1 with AMP-CFZ-CIP-CTX-CXM-GEN-LVX-SXT-TET resistance phenotype at twofold bactericidal concentration after 10 to 30 mins by time kill assay; assay type: functional, organism-based; in short: as §2
Pseudomonas aeruginosa [18] = test: Bactericidal activity against Pseudomonas aeruginosa isolate 1 with AMP-CFZ-CIP-CTX-CXM-GEN-LVX-SXT-TET resistance phenotype assessed as concentration required for >= 3 log10 CFU/ml reduction in viable bacteria in sodium phosphate buffer at pH 7.4 after 1.5 hrs by liquid microdilution assay; assay type: functional; in short: as §3
Enterococcus faecium [19] = test: as §4, with “isolate 6” for “isolate 3”, “with AMP-AMC-CLI-CRO-CTX-CIP-ERY-GEN-KAN-LVX-SXT-VAN” for “with AMP-CIP-CTX-ERY-GEN-LVX-SXT-TEC-VAN”; assay type: functional; in short: as §3
[20] = system: Stenotrophomonas maltophilia; test: Bactericidal activity against Stenotrophomonas maltophilia isolate 4 with AMK-CAZ-CIP-FEP-IPM-SAM-TZP resistance phenotype assessed as concentration required for >= 3 log10 CFU/ml reduction in viable bacteria in sodium phosphate buffer at pH 7.4 after 1.5 hrs by liquid microdilution assay; assay type: functional; in short: as §3
Acinetobacter baumannii [21] = test: Bactericidal activity against Acinetobacter baumannii isolate 3 with AMP-AMC-CFZ-CIP-IPM-SXT-TET-TOB resistance phenotype assessed as concentration required for >= 3 log10 CFU/ml reduction in viable bacteria in sodium phosphate buffer at pH 7.4 after 1.5 hrs by liquid microdilution assay; assay type: functional; in short: as §3
[22] = system: Stenotrophomonas maltophilia; test: Bactericidal activity against Stenotrophomonas maltophilia isolate 1 with AMK-CIP-CTX-IPM-MEM-SAM-TZP resistance phenotype assessed as concentration required for >= 3 log10 CFU/ml reduction in viable bacteria in sodium phosphate buffer at pH 7.4 after 1.5 hrs by liquid microdilution assay; assay type: functional; in short: as §3
Staphylococcus aureus [23] = test: Bactericidal activity against Staphylococcus aureus isolate 3 with AMC-AMP-CIP-ERY-GEN-LVX-OXA resistance phenotype assessed as concentration required for >= 3 log10 CFU/ml reduction in viable bacteria in sodium phosphate buffer at pH 7.4 after 1.5 hrs by liquid microdilution assay; assay type: functional; in short: as §3
Pseudomonas aeruginosa [24] = test: Bactericidal activity against Pseudomonas aeruginosa isolate 2 with AMP-CFZ-CIP-CTX-CXM-GEN-LVX-IPM-MEM-SXT-TET resistance phenotype assessed as concentration required for >= 3 log10 CFU/ml reduction in viable bacteria in sodium phosphate buffer at pH 7.4 after 1.5 hrs by liquid microdilution assay; assay type: functional; in short: as §3
Enterococcus faecium [25] = test: Bactericidal activity against Enterococcus faecium isolate 5 with AMP-AMC-CIP-CLI-ERY-GEN-KAN-LVX-SXT-TEC-VAN resistance phenotype assessed as concentration required for >= 3 log10 CFU/ml reduction in viable bacteria in sodium phosphate buffer at pH 7.4 after 1.5 hrs by liquid microdilution assay; assay type: functional; in short: as §3
Pseudomonas aeruginosa [26] = test: Bactericidal activity against Pseudomonas aeruginosa isolate 3 with AMP-CFZ-CTX-CIP-GEN-IPM-LVX-SXT-TET-TOB resistance phenotype assessed as concentration required for >= 3 log10 CFU/ml reduction in viable bacteria in sodium phosphate buffer at pH 7.4 after 1.5 hrs by liquid microdilution assay; assay type: functional; in short: as §3
Enterococcus faecium [27] = test: Antimicrobial activity against Enterococcus faecium isolate 3 with AMP-CIP-CTX-ERY-GEN-LVX-SXT-TEC-VAN resistance phenotype assessed as time to kill at bactericidal concentration; assay type: functional; in short: as §2

Substance: H-FLPLIGRVLSGIL-NH2 [TEMPORIN A]
- Activity (Acinetobacter baumannii [1]): >193 µM
- Activity (Pseudomonas aeruginosa [2]): inactive
- Activity (Enterococcus faecium [3]): 48 µM
- Time [4]: 2 min
- Time (Acinetobacter baumannii [5]): >=30 min
- Activity (Staphylococcus aureus [6]): 12 µM
- Activity (Enterococcus faecium [7]): inactive
- Activity [8]: >192 µM
- Activity (Staphylococcus aureus [9]): 48 µM
- Activity (Enterococcus faecium [10]): 12 µM
- Activity (Pseudomonas aeruginosa [11]): >194 µM
- Activity (Staphylococcus aureus [12]): inactive
- Activity [13]: 12 µM
- Activity (Acinetobacter baumannii [14]): 24 µM
- Activity (Staphylococcus aureus [15]): 12 µM
- Activity (Acinetobacter baumannii [16]): 12 µM
- Activity (Pseudomonas aeruginosa [17]): Active
- Activity (Pseudomonas aeruginosa [18]): 48 µM
- Activity (Enterococcus faecium [19]): 12 µM
- Activity [20]: 96 µM
- Activity (Acinetobacter baumannii [21]): 12 µM
- Activity [22]: 48 µM
- Activity (Staphylococcus aureus [23]): 12 µM
- Activity (Pseudomonas aeruginosa [24]): 48 µM
- Activity (Enterococcus faecium [25]): 12 µM
- Activity (Pseudomonas aeruginosa [26]): 96 µM
- Time (Enterococcus faecium [27]): 5 min

Substance: H-FFPVIGRILNGIL-NH2 [TEMPORIN G]
- Activity (Acinetobacter baumannii [1]): >193 µM
- Activity (Pseudomonas aeruginosa [2]): inactive
- Activity (Enterococcus faecium [3]): 48 µM
- Time [4]: 2 min
- Time (Acinetobacter baumannii [5]): >=30 min
- Activity (Staphylococcus aureus [6]): 12 µM
- Activity (Enterococcus faecium [7]): inactive
- Activity [8]: >192 µM
- Activity (Staphylococcus aureus [9]): 96 µM
- Activity (Enterococcus faecium [10]): 6 µM
- Activity (Pseudomonas aeruginosa [11]): >194 µM
- Activity (Staphylococcus aureus [12]): Active
- Activity [13]: 3 µM
- Activity (Acinetobacter baumannii [14]): 12 µM
- Activity (Staphylococcus aureus [15]): 24 µM
- Activity (Acinetobacter baumannii [16]): 6 µM
- Activity (Pseudomonas aeruginosa [17]): Active
- Activity (Pseudomonas aeruginosa [18]): 48 µM
- Activity (Enterococcus faecium [19]): 6 µM
- Activity [20]: >96 µM
- Activity (Acinetobacter baumannii [21]): 6 µM
- Activity [22]: 12 µM
- Activity (Staphylococcus aureus [23]): 12 µM
- Activity (Pseudomonas aeruginosa [24]): 48 µM
- Activity (Enterococcus faecium [25]): 6 µM
- Activity (Pseudomonas aeruginosa [26]): 48 µM
- Time (Enterococcus faecium [27]): 5 min
